From ChEMBL document CHEMBL1127395, “Synthesis and antimicrobial activity of novel 3-[(aminopyrimidiniumyl)thio]methyl cephalosporins” (1994) come the findings set out here.

The structures appear in SMILES notation. In brackets after ≈: the same amount, converted by molar mass.

The first experiment has as its system Escherichia coli. Put plainly: In vitro minimum inhibitory concentration for Escherichia coli (ATCC-10536) by agar dilution method. The experiment is classed as functional. The settings on record: Escherichia coli; read-out: MIC. In short, it runs like this: (§1)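 Two-fold serial dilutions of each compound dispersed in Mueller-Hinton agar; plates spot-inoculated with 2 μL of standard test strain at 10^7 CFU/mL, incubated 37 °C for 20 h; MIC read as lowest concentration inhibiting growth.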
(In agar dilution, organisms are placed on agar that contains the substance at set levels.)
As usually defined, the MIC is the lowest concentration that inhibits growth of the organism. Regarding `COc1cc(N)nc(SCC2=C(C(=O)[O-])N3C(=O)C(NC(=O)/C(=N\OC(C)(C)C(=O)O)c4cnc(N)s4)C3SC2)[n+]1C` (stereo unspecified), the MIC was found to be 0.06 µg/mL (≈ 0.0939 µM).
Still for that read-out and setting: with `C[n+]1ccc(N)nc1SCC1=C(C(=O)[O-])N2C(=O)C(NC(=O)/C(=N\OC(C)(C)C(=O)O)c3cnc(N)s3)C2SC1` (stereo unspecified) the figure was 0.03 µg/mL (≈ 0.0493 µM); with `CC(C)(O/N=C(\C(=O)NC1C(=O)N2C(C(=O)O)=C(CSc3ncccn3)CSC12)c1cnc(N)s1)C(=O)O` (stereo unspecified), 1 µg/mL (≈ 1.73 µM).

The test system of the next experiment is Serratia marcescens. Description: In vitro minimum inhibitory concentration for Serratia marcescens (ATCC-27117) by agar dilution method. The experiment is classed as functional. The settings on record: Serratia marcescens; read-out: MIC. The gist of the method:
as §1
On to `COc1cc(N)nc(SCC2=C(C(=O)[O-])N3C(=O)C(NC(=O)/C(=N\OC(C)(C)C(=O)O)c4cnc(N)s4)C3SC2)[n+]1C` (stereo unspecified), for which the MIC worked out at 0.25 µg/mL (≈ 0.391 µM).
On the same count and under the same terms, with `C[n+]1ccc(N)nc1SCC1=C(C(=O)[O-])N2C(=O)C(NC(=O)/C(=N\OC(C)(C)C(=O)O)c3cnc(N)s3)C2SC1` (stereo unspecified) the figure was 0.06 µg/mL (≈ 0.0986 µM); with `CC(C)(O/N=C(\C(=O)NC1C(=O)N2C(C(=O)O)=C(CSc3ncccn3)CSC12)c1cnc(N)s1)C(=O)O` (stereo unspecified), 2 µg/mL (≈ 3.45 µM).

A further experiment has as its system Klebsiella pneumoniae. Description: In vitro minimum inhibitory concentration for Klebsiella pneumoniae (ATCC-10031) by agar dilution method. Type of experiment: functional. The settings on record: Klebsiella pneumoniae; read-out: MIC.
For the compound `COc1cc(N)nc(SCC2=C(C(=O)[O-])N3C(=O)C(NC(=O)/C(=N\OC(C)(C)C(=O)O)c4cnc(N)s4)C3SC2)[n+]1C` (stereo unspecified), the MIC stood at 0.06 µg/mL (≈ 0.0939 µM).
Still for that read-out and setting: with `C[n+]1ccc(N)nc1SCC1=C(C(=O)[O-])N2C(=O)C(NC(=O)/C(=N\OC(C)(C)C(=O)O)c3cnc(N)s3)C2SC1` (stereo unspecified) the figure was 0.03 µg/mL (≈ 0.0493 µM).
Still for that read-out and setting: the result for `CC(C)(O/N=C(\C(=O)NC1C(=O)N2C(C(=O)O)=C(CSc3ncccn3)CSC12)c1cnc(N)s1)C(=O)O` (stereo unspecified) reads 0.5 µg/mL (≈ 0.863 µM).

A further experiment has as its system Citrobacter freundii. Put plainly: In vitro minimum inhibitory concentration for Citrobacter freundii (ATCC-8090) by agar dilution method. The following applies: Citrobacter freundii; read-out: MIC. Type of experiment: functional. The gist of the method: as §1
Consider `COc1cc(N)nc(SCC2=C(C(=O)[O-])N3C(=O)C(NC(=O)/C(=N\OC(C)(C)C(=O)O)c4cnc(N)s4)C3SC2)[n+]1C` (stereo unspecified), for which the MIC is 0.13 µg/mL (≈ 0.204 µM).
Still for that read-out and setting: with `C[n+]1ccc(N)nc1SCC1=C(C(=O)[O-])N2C(=O)C(NC(=O)/C(=N\OC(C)(C)C(=O)O)c3cnc(N)s3)C2SC1` (stereo unspecified) the figure was 0.03 µg/mL (≈ 0.0493 µM).
On to `CC(C)(O/N=C(\C(=O)NC1C(=O)N2C(C(=O)O)=C(CSc3ncccn3)CSC12)c1cnc(N)s1)C(=O)O` (stereo unspecified), for which the MIC worked out at 1 µg/mL (≈ 1.73 µM).

For a further experiment, the system named is Proteus vulgaris. Put plainly: In vitro minimum inhibitory concentration for Proteus vulgaris (ATCC-6059) by agar dilution method. The experiment is classed as functional. The settings on record: Proteus vulgaris; read-out: MIC. In short, it runs like this: as §1
On to `COc1cc(N)nc(SCC2=C(C(=O)[O-])N3C(=O)C(NC(=O)/C(=N\OC(C)(C)C(=O)O)c4cnc(N)s4)C3SC2)[n+]1C` (stereo unspecified), for which the minimum inhibitory concentration (MIC) was 0.13 µg/mL (≈ 0.204 µM).
On the same count and under the same terms, with `C[n+]1ccc(N)nc1SCC1=C(C(=O)[O-])N2C(=O)C(NC(=O)/C(=N\OC(C)(C)C(=O)O)c3cnc(N)s3)C2SC1` (stereo unspecified) the figure was 0.06 µg/mL (≈ 0.0986 µM); with `CC(C)(O/N=C(\C(=O)NC1C(=O)N2C(C(=O)O)=C(CSc3ncccn3)CSC12)c1cnc(N)s1)C(=O)O` (stereo unspecified), 0.063 µg/mL (≈ 0.109 µM).

Another experiment deals with Salmonella typhimurium. Put plainly: In vitro minimum inhibitory concentration for Salmonella Typhimurium (ATCC-14028) by agar dilution method. Type of experiment: functional, Salmonella enterica subsp. enterica serovar Typhimurium. The following applies: Salmonella enterica; read-out: MIC. The gist of the method: as §1
As to `COc1cc(N)nc(SCC2=C(C(=O)[O-])N3C(=O)C(NC(=O)/C(=N\OC(C)(C)C(=O)O)c4cnc(N)s4)C3SC2)[n+]1C` (stereo unspecified), the minimum inhibitory concentration (MIC) came to 0.25 µg/mL (≈ 0.391 µM).
Take `C[n+]1ccc(N)nc1SCC1=C(C(=O)[O-])N2C(=O)C(NC(=O)/C(=N\OC(C)(C)C(=O)O)c3cnc(N)s3)C2SC1` (stereo unspecified): the MIC is 0.13 µg/mL (≈ 0.214 µM).
The same measure, in the same setting: the result for `CC(C)(O/N=C(\C(=O)NC1C(=O)N2C(C(=O)O)=C(CSc3ncccn3)CSC12)c1cnc(N)s1)C(=O)O` (stereo unspecified) reads 2 µg/mL (≈ 3.45 µM).

A further experiment deals with Pseudomonas aeruginosa. Description: In vitro minimum inhibitory concentration for Pseudomonas aeruginosa (ATCC-27853) by agar dilution method. The experiment is classed as functional. The following applies: Pseudomonas aeruginosa; read-out: MIC. In short, it runs like this: as §1
Take `COc1cc(N)nc(SCC2=C(C(=O)[O-])N3C(=O)C(NC(=O)/C(=N\OC(C)(C)C(=O)O)c4cnc(N)s4)C3SC2)[n+]1C` (stereo unspecified): the MIC was 2 µg/mL (≈ 3.13 µM).
With `C[n+]1ccc(N)nc1SCC1=C(C(=O)[O-])N2C(=O)C(NC(=O)/C(=N\OC(C)(C)C(=O)O)c3cnc(N)s3)C2SC1` (stereo unspecified), the MIC worked out at 1 µg/mL (≈ 1.64 µM).
On the same count and under the same terms, the result for `CC(C)(O/N=C(\C(=O)NC1C(=O)N2C(C(=O)O)=C(CSc3ncccn3)CSC12)c1cnc(N)s1)C(=O)O` (stereo unspecified) reads 16 µg/mL (≈ 27.6 µM).

Another experiment deals with Staphylococcus epidermidis. Put plainly: In vitro minimum inhibitory concentration for Staphylococcus epidermidis (ATCC-12228) by agar dilution method. The experiment is classed as functional. The following applies: Staphylococcus epidermidis; read-out: MIC. In short, it runs like this:
as §1
On to `COc1cc(N)nc(SCC2=C(C(=O)[O-])N3C(=O)C(NC(=O)/C(=N\OC(C)(C)C(=O)O)c4cnc(N)s4)C3SC2)[n+]1C` (stereo unspecified), for which the MIC came to 1 µg/mL (≈ 1.57 µM).
The same measure, in the same setting: with `C[n+]1ccc(N)nc1SCC1=C(C(=O)[O-])N2C(=O)C(NC(=O)/C(=N\OC(C)(C)C(=O)O)c3cnc(N)s3)C2SC1` (stereo unspecified) the figure was 2 µg/mL (≈ 3.29 µM); with `CC(C)(O/N=C(\C(=O)NC1C(=O)N2C(C(=O)O)=C(CSc3ncccn3)CSC12)c1cnc(N)s1)C(=O)O` (stereo unspecified), 8 µg/mL (≈ 13.8 µM).

The next experiment relates to Enterobacter cloacae. Put plainly: In vitro minimum inhibitory concentration for Enterobacter cloacae (ATCC-27508) by agar dilution method. Type of experiment: functional. The following applies: Enterobacter cloacae; read-out: MIC. The gist of the method: as §1
`COc1cc(N)nc(SCC2=C(C(=O)[O-])N3C(=O)C(NC(=O)/C(=N\OC(C)(C)C(=O)O)c4cnc(N)s4)C3SC2)[n+]1C` (stereo unspecified): the MIC amounted to 0.02 µg/mL (≈ 0.0313 µM).
Regarding `C[n+]1ccc(N)nc1SCC1=C(C(=O)[O-])N2C(=O)C(NC(=O)/C(=N\OC(C)(C)C(=O)O)c3cnc(N)s3)C2SC1` (stereo unspecified), the minimal inhibitory concentration (MIC) is less than 0.008 µg/mL.
Still for that read-out and setting: the result for `CC(C)(O/N=C(\C(=O)NC1C(=O)N2C(C(=O)O)=C(CSc3ncccn3)CSC12)c1cnc(N)s1)C(=O)O` (stereo unspecified) reads 0.5 µg/mL (≈ 0.863 µM).

Another experiment has as its system Pseudomonas aeruginosa. Put plainly: In vitro minimum inhibitory concentration for Pseudomonas aeruginosa (ATCC 10145) by agar dilution method. The experiment is classed as functional.
Conditions: not given
The gist of the method: as §1
On to `COc1cc(N)nc(SCC2=C(C(=O)[O-])N3C(=O)C(NC(=O)/C(=N\OC(C)(C)C(=O)O)c4cnc(N)s4)C3SC2)[n+]1C` (stereo unspecified), for which 4 µg/mL (≈ 6.26 µM) was the least that counted as inhibitory (MIC).
Still for that read-out and setting: with `C[n+]1ccc(N)nc1SCC1=C(C(=O)[O-])N2C(=O)C(NC(=O)/C(=N\OC(C)(C)C(=O)O)c3cnc(N)s3)C2SC1` (stereo unspecified) the figure was 2 µg/mL (≈ 3.29 µM).
On the same count and under the same terms, the result for `CC(C)(O/N=C(\C(=O)NC1C(=O)N2C(C(=O)O)=C(CSc3ncccn3)CSC12)c1cnc(N)s1)C(=O)O` (stereo unspecified) reads 32 µg/mL (≈ 55.2 µM).

In another experiment the test system is Klebsiella aerogenes. Put plainly: In vitro minimum inhibitory concentration for Enterobacter aerogenes (ATCC-29751) by agar dilution method. The following applies: Klebsiella aerogenes; read-out: MIC. Type of experiment: functional. The gist of the method:
as §1
Consider `COc1cc(N)nc(SCC2=C(C(=O)[O-])N3C(=O)C(NC(=O)/C(=N\OC(C)(C)C(=O)O)c4cnc(N)s4)C3SC2)[n+]1C` (stereo unspecified), for which the MIC turned out to be 4 µg/mL (≈ 6.26 µM).
On the same count and under the same terms, the result for `C[n+]1ccc(N)nc1SCC1=C(C(=O)[O-])N2C(=O)C(NC(=O)/C(=N\OC(C)(C)C(=O)O)c3cnc(N)s3)C2SC1` (stereo unspecified) reads 1 µg/mL (≈ 1.64 µM); that for `CC(C)(O/N=C(\C(=O)NC1C(=O)N2C(C(=O)O)=C(CSc3ncccn3)CSC12)c1cnc(N)s1)C(=O)O` (stereo unspecified), 16 µg/mL (≈ 27.6 µM).

In another experiment the test system is Staphylococcus aureus. Description: In vitro minimum inhibitory concentration for Staphylococcus aureus (ATCC 6538p) by agar dilution method. Type of experiment: functional. The following applies: Staphylococcus aureus, ATCC 6538p; read-out: MIC. The gist of the method:
as §1
As to `COc1cc(N)nc(SCC2=C(C(=O)[O-])N3C(=O)C(NC(=O)/C(=N\OC(C)(C)C(=O)O)c4cnc(N)s4)C3SC2)[n+]1C` (stereo unspecified), the MIC is 4 µg/mL (≈ 6.26 µM).
Same read-out and setting: with `C[n+]1ccc(N)nc1SCC1=C(C(=O)[O-])N2C(=O)C(NC(=O)/C(=N\OC(C)(C)C(=O)O)c3cnc(N)s3)C2SC1` (stereo unspecified) the figure was 4 µg/mL (≈ 6.57 µM); with `CC(C)(O/N=C(\C(=O)NC1C(=O)N2C(C(=O)O)=C(CSc3ncccn3)CSC12)c1cnc(N)s1)C(=O)O` (stereo unspecified), 16 µg/mL (≈ 27.6 µM).
